One block for each compound: values may come before it.
What was measured:
[1] = biological target: T1, C-C chemokine receptor type 2 (Homo sapiens, UniProt P41597); test: Displacement of [125I]MCP1 from human CCR2 expressed in monocytes; type: cell-based
In short: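 Human CCR2 binding was read as inhibition of 125I-MCP-1 binding to monocyte cells stably transfected with CCR2. The assay was run in the presence of 0.5% BSA, using membranes of these cells.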
Target sequence in this assay (P41597 whole entry): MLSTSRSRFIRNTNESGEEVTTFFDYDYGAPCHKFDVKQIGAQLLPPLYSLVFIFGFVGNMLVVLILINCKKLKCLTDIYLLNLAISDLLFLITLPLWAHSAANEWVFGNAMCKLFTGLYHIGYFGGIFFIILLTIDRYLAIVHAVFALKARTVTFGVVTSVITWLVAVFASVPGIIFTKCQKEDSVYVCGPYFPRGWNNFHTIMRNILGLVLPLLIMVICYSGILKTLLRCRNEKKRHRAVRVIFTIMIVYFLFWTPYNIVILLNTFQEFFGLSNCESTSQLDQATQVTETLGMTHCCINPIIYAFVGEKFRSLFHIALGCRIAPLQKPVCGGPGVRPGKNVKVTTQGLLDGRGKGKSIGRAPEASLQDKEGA

[2] = biological target: C-C chemokine receptor type 2 (Mus musculus, UniProt P51683); test: Displacement of [125I]MCP1 from mouse CCR2 expressed in monocytes; type: cell-based
[3] = biological target: T1, C-C chemokine receptor type 2; test: Displacement of [125I]MCP-1 from human CCR2 expressed in monocytes 1 uM; type: cell-based
Target sequence in this assay (P41597 whole entry, looked up): as the sequence (P41597 whole entry) above

[4] = biological target: T2, C-C chemokine receptor type 3 (Homo sapiens) (UniProt P51677); test: Inhibition of CCR3 at 1uM
T2 sequence (whole entry): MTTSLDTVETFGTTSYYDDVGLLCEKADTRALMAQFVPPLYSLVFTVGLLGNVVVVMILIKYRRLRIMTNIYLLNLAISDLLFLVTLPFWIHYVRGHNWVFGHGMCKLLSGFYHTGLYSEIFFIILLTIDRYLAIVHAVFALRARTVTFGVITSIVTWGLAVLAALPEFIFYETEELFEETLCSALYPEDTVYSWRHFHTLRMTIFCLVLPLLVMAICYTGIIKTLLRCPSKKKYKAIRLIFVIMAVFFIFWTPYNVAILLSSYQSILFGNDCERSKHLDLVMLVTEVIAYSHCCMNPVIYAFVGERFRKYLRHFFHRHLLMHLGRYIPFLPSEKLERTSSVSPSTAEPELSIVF

[5] = Cmax in Beagle dog; type: ADME, organism-based, Canis lupus familiaris; conditions: in vivo
[6] = Cmax in Sprague-Dawley rat; type: ADME, organism-based; conditions: in vivo
[7] = Half life in Sprague-Dawley rat; type: ADME, organism-based; conditions: in vivo
[8] = Half life in Beagle dog; type: ADME, organism-based, Canis lupus familiaris; conditions: in vivo
[9] = Bioavailability in Beagle dog; type: ADME, organism-based, Canis lupus familiaris; conditions: in vivo
[10] = biological target: T3, C-C chemokine receptor type 1 (Homo sapiens) (UniProt P32246); test: Inhibition of CCR1 at 1uM
T3 sequence (whole entry): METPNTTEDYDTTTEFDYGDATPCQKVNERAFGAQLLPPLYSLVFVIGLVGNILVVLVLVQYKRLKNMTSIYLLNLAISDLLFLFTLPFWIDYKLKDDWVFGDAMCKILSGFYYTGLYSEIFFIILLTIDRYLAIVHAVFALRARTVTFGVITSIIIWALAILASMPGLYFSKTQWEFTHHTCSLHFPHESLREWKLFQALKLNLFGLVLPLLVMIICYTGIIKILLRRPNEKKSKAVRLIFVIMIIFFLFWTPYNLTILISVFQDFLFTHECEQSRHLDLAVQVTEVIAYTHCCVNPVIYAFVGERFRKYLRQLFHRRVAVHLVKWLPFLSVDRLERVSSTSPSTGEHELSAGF

[11] = Tmax in Beagle dog; type: ADME, organism-based, Canis lupus familiaris; conditions: in vivo
[12] = biological target: C-X-C chemokine receptor type 4 (Homo sapiens) (UniProt P61073); test: Inhibition of CXCR4 at 1uM
[13] = Tmax in Sprague-Dawley rat; type: ADME, organism-based; conditions: in vivo
[14] = Clearance in Sprague-Dawley rat; type: ADME, organism-based; conditions: in vivo
[15] = biological target: C-C chemokine receptor type 5 (Homo sapiens) (UniProt P51681); test: Inhibition of CCR5 at 1uM
[16] = biological target: Substance-P receptor (Homo sapiens) (UniProt P25103); test: Inhibition of NK1 receptor at 1uM
[17] = Bioavailability in Sprague-Dawley rat; type: ADME, organism-based; conditions: in vivo
[18] = biological target: T4, C-C chemokine receptor type 4 (Homo sapiens) (UniProt P51679); test: Inhibition of CCR4 at 1uM
T4 sequence (whole entry): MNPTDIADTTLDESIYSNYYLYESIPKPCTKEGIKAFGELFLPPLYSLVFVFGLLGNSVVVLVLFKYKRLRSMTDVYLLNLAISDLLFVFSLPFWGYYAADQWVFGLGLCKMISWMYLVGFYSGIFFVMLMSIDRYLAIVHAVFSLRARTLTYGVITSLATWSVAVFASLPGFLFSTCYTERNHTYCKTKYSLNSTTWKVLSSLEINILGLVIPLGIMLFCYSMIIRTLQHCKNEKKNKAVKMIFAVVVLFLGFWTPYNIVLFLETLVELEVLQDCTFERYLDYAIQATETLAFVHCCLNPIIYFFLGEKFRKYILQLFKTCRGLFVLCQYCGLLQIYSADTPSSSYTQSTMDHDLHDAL

[19] = Volume of distribution in Beagle dog; type: ADME, organism-based, Canis lupus familiaris; conditions: in vivo, read-out: Vdss
[20] = Clearance in Beagle dog; type: ADME, organism-based, Canis lupus familiaris; conditions: in vivo
[21] = Volume of distribution in Sprague-Dawley rat; type: ADME, organism-based; conditions: in vivo, read-out: Vdss

Sequence of C-C chemokine receptor type 2 (Mus musculus, UniProt P51683) (P51683 whole entry): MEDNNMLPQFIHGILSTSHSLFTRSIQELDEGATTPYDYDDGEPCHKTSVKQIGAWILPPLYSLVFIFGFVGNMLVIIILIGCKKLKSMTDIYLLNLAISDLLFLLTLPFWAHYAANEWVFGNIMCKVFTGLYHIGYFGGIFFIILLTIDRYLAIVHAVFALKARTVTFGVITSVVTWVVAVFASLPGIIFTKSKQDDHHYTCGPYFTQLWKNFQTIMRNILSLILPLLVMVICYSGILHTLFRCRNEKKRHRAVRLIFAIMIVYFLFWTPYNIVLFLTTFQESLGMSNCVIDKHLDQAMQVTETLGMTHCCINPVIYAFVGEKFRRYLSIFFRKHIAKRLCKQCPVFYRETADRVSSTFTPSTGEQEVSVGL
Sequence of C-C chemokine receptor type 5 (Homo sapiens) (P51681 whole entry, looked up): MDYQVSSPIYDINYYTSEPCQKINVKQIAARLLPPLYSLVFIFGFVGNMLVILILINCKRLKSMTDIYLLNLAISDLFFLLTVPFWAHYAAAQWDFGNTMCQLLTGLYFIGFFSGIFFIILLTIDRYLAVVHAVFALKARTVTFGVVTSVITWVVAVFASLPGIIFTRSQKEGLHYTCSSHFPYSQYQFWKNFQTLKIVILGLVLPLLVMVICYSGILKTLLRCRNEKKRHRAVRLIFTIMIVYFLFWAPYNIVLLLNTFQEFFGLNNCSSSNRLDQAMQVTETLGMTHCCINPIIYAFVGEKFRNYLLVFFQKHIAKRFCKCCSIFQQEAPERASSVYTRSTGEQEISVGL
Sequence of Substance-P receptor (Homo sapiens) (P25103 whole entry): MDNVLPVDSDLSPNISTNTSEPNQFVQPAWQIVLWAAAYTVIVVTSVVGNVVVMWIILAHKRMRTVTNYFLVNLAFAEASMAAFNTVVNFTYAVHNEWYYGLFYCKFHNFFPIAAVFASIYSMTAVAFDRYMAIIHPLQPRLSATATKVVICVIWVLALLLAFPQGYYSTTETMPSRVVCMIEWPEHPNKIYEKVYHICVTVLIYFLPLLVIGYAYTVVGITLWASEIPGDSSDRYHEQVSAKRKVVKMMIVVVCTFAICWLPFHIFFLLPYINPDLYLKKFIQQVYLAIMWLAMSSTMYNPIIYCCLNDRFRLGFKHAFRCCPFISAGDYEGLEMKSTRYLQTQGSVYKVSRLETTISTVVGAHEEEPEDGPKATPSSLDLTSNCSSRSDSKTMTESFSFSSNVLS
Sequence of C-X-C chemokine receptor type 4 (Homo sapiens) (P61073 whole entry): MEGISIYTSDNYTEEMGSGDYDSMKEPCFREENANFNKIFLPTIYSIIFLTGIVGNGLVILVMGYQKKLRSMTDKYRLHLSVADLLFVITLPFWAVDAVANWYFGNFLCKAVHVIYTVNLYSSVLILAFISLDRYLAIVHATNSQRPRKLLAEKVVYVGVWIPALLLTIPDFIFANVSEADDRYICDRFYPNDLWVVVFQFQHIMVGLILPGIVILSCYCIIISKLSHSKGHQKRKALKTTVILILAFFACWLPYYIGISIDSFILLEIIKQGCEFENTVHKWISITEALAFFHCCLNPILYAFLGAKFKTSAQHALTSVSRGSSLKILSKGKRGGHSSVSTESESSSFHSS

Compound: CC(=O)Nc1nc(C(CCN2CCCCC2)C(=O)NCc2cc(C(F)(F)F)cc(C(F)(F)F)c2)cs1 (stereo not given)
- IC50 [1]: 13 nM

Compound: CC(C(=O)Nc1nc(C(CCN2CC[C@]3(C=Cc4ccccc43)[C@@H](C)C2)C(=O)NCc2cc(C(F)(F)F)cc(C(F)(F)F)c2)cs1)c1ccccc1 (stereo not given in full)
- IC50 [2]: 517 nM
- IC50 [1]: 74 nM

Compound: CC(=O)Nc1nc(C(CCN2CCN(c3ccc(F)cc3)CC2)C(=O)NCc2cc(C(F)(F)F)cc(C(F)(F)F)c2)cs1 (stereo not given)
- IC50 [1]: 32.7 nM

Compound: Nc1nc(C(CCN2CCC(c3ccc(F)cc3)CC2)C(=O)NCc2cc(C(F)(F)F)cc(C(F)(F)F)c2)cs1 (stereo not given)
- IC50 [1]: 9.1 nM

Compound: CC(=O)Nc1nc(C(CCN2CCC3(C=Cc4ccccc43)CC2)C(=O)NCc2cc(C(F)(F)F)cc(C(F)(F)F)c2)cs1 (stereo not given)
- IC50 [1]: 1.7 nM

Compound: C[C@H]1CN(CCC(C(=O)NCc2cc(C(F)(F)F)cc(C(F)(F)F)c2)c2csc(NC(=O)Cc3ccccc3)n2)CC[C@]12C=Cc1ccccc12 (stereo not given in full)
- IC50 [2]: 165 nM
- IC50 [1]: 19 nM

Compound: Nc1nc(C(CCN2CCCCC2)C(=O)NCc2cc(C(F)(F)F)cc(C(F)(F)F)c2)cs1 (stereo not given)
- inhibition [3]: 75%

Compound: CNC(=O)Nc1nc([C@@H](CCN2CCC3(C=Cc4ccccc43)CC2)C(=O)NCc2cc(C(F)(F)F)cc(C(F)(F)F)c2)cs1
- IC50 [1]: 5.8 nM

Compound: CC(=O)Nc1nc([C@@H](CCN2CCC3(C=Cc4ccccc43)CC2)C(=O)NCc2cc(C(F)(F)F)cc(C(F)(F)F)c2)cs1
- IC50 [1]: 6.5 nM

Compound: CNC(=O)Nc1nc([C@H](CCN2CCC3(C=Cc4ccccc43)CC2)C(=O)NCc2cc(C(F)(F)F)cc(C(F)(F)F)c2)cs1
- IC50 [1]: 0.8 nM

Compound: Nc1nc(C(CCN2CCC3(C=Cc4ccccc43)CC2)C(=O)NCc2cc(C(F)(F)F)cc(C(F)(F)F)c2)cs1 (stereo not given)
- IC50 [1]: 7.3 nM

Compound: CC(=O)Nc1nc(C(CCN2CCC3(C=Cc4ccccc43)[C@@H](C)C2)C(=O)NCc2cc(C(F)(F)F)cc(C(F)(F)F)c2)cs1 (stereo not given in full)
- IC50 [1]: 3 nM

Compound: C[C@H]1CN(CCC(C(=O)NCc2cc(C(F)(F)F)cc(C(F)(F)F)c2)c2csc(NC(=O)Cc3ccccn3)n2)CC[C@]12C=Cc1ccccc12 (stereo not given in full)
- IC50 [2]: 79 nM
- IC50 [1]: 13 nM

Compound: Nc1nc(C(CCN2CCN(c3ccc(F)cc3)CC2)C(=O)NCc2cc(C(F)(F)F)cc(C(F)(F)F)c2)cs1 (stereo not given)
- inhibition [3]: 70%

Next, values leading:

- IC50 [1]: 2.3 nM
Compound: CN(C)C(=O)Nc1nc(C(CCN2CCC(c3ccccc3)CC2)C(=O)NCc2cc(C(F)(F)F)cc(C(F)(F)F)c2)cs1 (stereo not given)

- IC50 [1]: 1.8 nM
Compound: CC(=O)Nc1nc([C@H](CCN2CCC(c3ccccc3)CC2)C(=O)NCc2cc(C(F)(F)F)cc(C(F)(F)F)c2)cs1

- IC50 [1]: 14.3 nM
Compound: CC(C)(C)OC(=O)Nc1nc([C@H](CCN2CCC(c3ccccc3)CC2)C(=O)NCc2cc(C(F)(F)F)cc(C(F)(F)F)c2)cs1

- IC50 [1]: 13.3 nM
Compound: Nc1nc([C@H](CCN2CCC(c3ccccc3)CC2)C(=O)NCc2cc(C(F)(F)F)cc(C(F)(F)F)c2)cs1

- IC50 [1]: 30 nM
Compound: CNC(=O)Nc1nc([C@@H](CCN2CCC(c3ccccc3)CC2)C(=O)NCc2cc(C(F)(F)F)cc(C(F)(F)F)c2)cs1

- IC50 [1]: 3.9 nM
Compound: O=C(Nc1nc(C(CCN2CCC(c3ccccc3)CC2)C(=O)NCc2cc(C(F)(F)F)cc(C(F)(F)F)c2)cs1)C1CC1 (stereo not given)

- IC50 [1]: 4 nM
Compound: O=CNc1nc(C(CCN2CCC(c3ccccc3)CC2)C(=O)NCc2cc(C(F)(F)F)cc(C(F)(F)F)c2)cs1 (stereo not given)

- IC50 [1]: 13.3 nM
Compound: CC(C)(C)OC(=O)Nc1nc([C@@H](CCN2CCC(c3ccccc3)CC2)C(=O)NCc2cc(C(F)(F)F)cc(C(F)(F)F)c2)cs1

- inhibition [4]: 7%
- Cmax [5]: 18 nM
- Cmax [6]: 64 nM
- half-life [7]: 1.4 h
- half-life [8]: 2.28 h
- bioavailability [9]: 1.6%
- inhibition [10]: 66%
- Tmax [11]: 0.5 h
- inhibition [12]: 27%
- Tmax [13]: 2.2 h
- clearance [14]: 52.5 mL/min/kg
- inhibition [15]: 44%
- inhibition [16]: 56%
- bioavailability [17]: 17%
- inhibition [18]: 86%
- IC50 [1]: 5.2 nM
- Vd [19]: 4 L/kg
- clearance [20]: 21.6 mL/min/kg
- Vd [21]: 5.3 L/kg
Compound: CC(=O)Nc1nc(C(CCN2CCC(c3ccccc3)CC2)C(=O)NCc2cc(C(F)(F)F)cc(C(F)(F)F)c2)cs1 (stereo not given)

- IC50 [1]: 3.5 nM
Compound: COC(=O)Nc1nc([C@H](CCN2CCC(c3ccccc3)CC2)C(=O)NCc2cc(C(F)(F)F)cc(C(F)(F)F)c2)cs1

— ChEMBL document CHEMBL1143782, “Alpha-aminothiazole-gamma-aminobutanoic amides as potent, small molecule CCR2 receptor antagonists” (Bioorg Med Chem Lett, 2007)
